# Data published in ChEMBL document CHEMBL4765452, “Discovery of (E)-N-(4-methyl-5-(3-(2-(pyridin-2-yl)vinyl)-1H-indazol-6-yl)thiazol-2-yl)-2-(4-methylpiperazin-1-yl)acetamide (IHMT-TRK-284) as a novel orally available type II TRK kinase inhibitor capable of overcoming multiple resistant mutants” (Eur J Med Chem, 2020).
# Active and inactive are the calls of the source. The rule behind the calls is not given here.
# What was measured:
# [1] = biological target: T1, High affinity nerve growth factor receptor (Homo sapiens, UniProt P04629); assay: Inhibition of wild type TEL fused TRKA (unknown origin) transfected in mouse BAF3 cells assessed as growth inhibition after 72 hrs by CCK8 assay; format: cell-based
# Target sequence in this assay (P04629 33-796 limits assumed): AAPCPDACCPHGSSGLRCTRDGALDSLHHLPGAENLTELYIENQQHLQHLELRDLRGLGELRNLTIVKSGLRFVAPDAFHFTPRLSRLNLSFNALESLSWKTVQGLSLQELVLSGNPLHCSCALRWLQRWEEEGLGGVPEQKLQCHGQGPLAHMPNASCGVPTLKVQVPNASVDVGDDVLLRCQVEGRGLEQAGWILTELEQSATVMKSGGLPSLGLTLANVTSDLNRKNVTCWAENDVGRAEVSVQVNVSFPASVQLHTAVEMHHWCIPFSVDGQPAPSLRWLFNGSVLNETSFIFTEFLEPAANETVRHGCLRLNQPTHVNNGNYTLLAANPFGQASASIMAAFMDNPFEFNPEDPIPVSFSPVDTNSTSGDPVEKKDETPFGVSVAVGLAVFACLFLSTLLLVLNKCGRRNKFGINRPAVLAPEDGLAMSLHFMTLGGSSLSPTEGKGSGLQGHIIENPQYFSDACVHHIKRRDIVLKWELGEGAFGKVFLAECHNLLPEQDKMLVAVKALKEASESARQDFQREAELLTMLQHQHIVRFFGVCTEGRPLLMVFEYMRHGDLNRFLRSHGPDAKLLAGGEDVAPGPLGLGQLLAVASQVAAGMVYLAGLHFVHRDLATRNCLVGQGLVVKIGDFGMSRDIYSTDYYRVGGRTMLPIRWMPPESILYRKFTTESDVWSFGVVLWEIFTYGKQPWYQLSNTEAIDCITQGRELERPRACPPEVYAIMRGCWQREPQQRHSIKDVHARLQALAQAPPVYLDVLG
# [2] = biological target: T2, Mast/stem cell growth factor receptor Kit (Homo sapiens, UniProt P10721); assay: Inhibition of TEL fused KIT (unknown origin) transfected in mouse BAF3 cells assessed as growth inhibition after 72 hrs by CCK8 assay; format: cell-based
# Method in brief: (§1)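 TEL-fusion isogenic BaF3 lines were built in-house and grown in RPMI 1640 with 10% FBS and 1% penicillin/streptomycin at 37 °C under 5% CO2. Cells were spun down before use.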
# [3] = biological target: Platelet-derived growth factor receptor beta (Homo sapiens, UniProt P09619); assay: Inhibition of TEL fused PDGFRbeta (unknown origin) transfected in mouse BAF3 cells assessed as growth inhibition after 72 hrs by CCK8 assay; format: cell-based; method in brief: as §1
# [4] = biological target: T3, BDNF/NT-3 growth factors receptor (Homo sapiens, UniProt Q16620); assay: Inhibition of TEL fused TRKB (unknown origin) transfected in mouse BAF3 cells assessed as growth inhibition after 72 hrs by CCK8 assay; format: cell-based; method in brief: as §1
# Target sequence in this assay (Q16620 32-822 limits assumed): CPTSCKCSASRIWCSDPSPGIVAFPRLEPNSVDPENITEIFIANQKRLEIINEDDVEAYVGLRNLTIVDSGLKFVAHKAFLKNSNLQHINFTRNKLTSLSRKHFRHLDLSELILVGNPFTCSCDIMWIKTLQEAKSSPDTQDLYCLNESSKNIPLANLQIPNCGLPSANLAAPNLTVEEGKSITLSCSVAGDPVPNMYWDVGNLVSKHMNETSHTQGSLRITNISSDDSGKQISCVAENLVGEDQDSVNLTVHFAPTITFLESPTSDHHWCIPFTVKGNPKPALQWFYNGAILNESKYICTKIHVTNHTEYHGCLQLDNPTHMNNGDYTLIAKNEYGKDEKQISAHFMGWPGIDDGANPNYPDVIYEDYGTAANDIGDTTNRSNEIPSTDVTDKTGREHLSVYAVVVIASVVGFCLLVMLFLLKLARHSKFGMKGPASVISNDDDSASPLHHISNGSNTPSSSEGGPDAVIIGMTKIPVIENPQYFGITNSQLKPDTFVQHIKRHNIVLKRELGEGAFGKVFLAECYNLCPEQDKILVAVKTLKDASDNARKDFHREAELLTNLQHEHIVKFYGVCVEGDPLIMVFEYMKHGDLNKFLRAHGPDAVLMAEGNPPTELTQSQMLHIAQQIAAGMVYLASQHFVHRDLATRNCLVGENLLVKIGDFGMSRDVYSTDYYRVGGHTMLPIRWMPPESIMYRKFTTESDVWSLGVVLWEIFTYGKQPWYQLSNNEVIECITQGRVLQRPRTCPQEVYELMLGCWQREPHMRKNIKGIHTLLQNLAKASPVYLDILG
# BaF3 [5] = assay: Inhibition of LMNA fused TRKA V573M mutant (unknown origin) transfected in mouse BAF3 cells assessed as growth inhibition after 72 hrs by CCK8 assay; format: cell-based; details: Homo sapiens
# [6] = biological target: T3, BDNF/NT-3 growth factors receptor; assay: Inhibition of human TRKB assessed as remaining enzyme activity at 1 uM by Kinomescan method relative to control
# Target sequence in this assay (Q16620 32-822 limits assumed): as above
# [7] = biological target: T2, Mast/stem cell growth factor receptor Kit; assay: Inhibition of human KIT by Z-LYTE or ADP-Glo assay
# Method in brief: (§2)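 Purified kinase proteins tested biochemically in Z'LYTE or ADP-Glo format.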
# [8] = biological target: T3, BDNF/NT-3 growth factors receptor; assay: Inhibition of human TRKB by Z-LYTE or ADP-Glo assay; method in brief: as §2
# [9] = biological target: High affinity nerve growth factor receptor (Homo sapiens, UniProt P04629, G667C); assay: Inhibition of LMNA fused TRKA G667C mutant (unknown origin) transfected in mouse BaF3 cells assessed as reduction in phosphorylation at Y490 residue after 2 hrs by Western blot analysis; format: cell-based
# Method in brief: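 Isogenic BaF3 lines, made in-house, grown in RPMI 1640 with 10% FBS and 1% penicillin/streptomycin at 37 °C under 5% CO2. Serially diluted compound added for 2 h. Cells collected and lysed, and lysates analysed by western blotting for phospho-TRK. EC50 derived from the blots.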
# [10] = biological target: T1, High affinity nerve growth factor receptor; assay: Inhibition of TRKA in human KM-12-LUC cells assessed as reduction in TRKA phosphorylation at Y490 residue at 0.01 uM after 2 hrs by Western blot analysis; format: cell-based; details: KM12-Luc
# Method in brief: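 KM-12-LUC cells cultured in RPMI 1640 with 10% FBS and 1% penicillin/streptomycin. Serially diluted compound applied for 2 h. Cells collected and lysed, and lysates analysed by western blotting for phospho-TRKA Y490, AKT T308/S473 and ERK1/2 T202/Y204.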
# Target sequence in this assay (P04629 33-796 limits assumed): as the sequence (P04629 33-796 limits assumed) above
# [11] = biological target: T1, High affinity nerve growth factor receptor; assay: Inhibition of TRKA in human KM-12-LUC cells assessed as reduction in ERK1/2 phosphorylation at T202/Y204 residues after 2 hrs by Western blot analysis; format: cell-based, KM12-Luc
# Method in brief: (§3)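 KM-12-LUC (TPM3-TRKA fused colon cancer cells) grown in RPMI 1640 with 10% FBS and 1% penicillin/streptomycin at 37 °C under 5% CO2. Serially diluted compound added for 2 h. Lysates western blotted for phospho-AKT (T308/S473) and phospho-ERK1/2 (T202/Y204).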
# Target sequence in this assay (P04629 whole entry, the tested form may be a part): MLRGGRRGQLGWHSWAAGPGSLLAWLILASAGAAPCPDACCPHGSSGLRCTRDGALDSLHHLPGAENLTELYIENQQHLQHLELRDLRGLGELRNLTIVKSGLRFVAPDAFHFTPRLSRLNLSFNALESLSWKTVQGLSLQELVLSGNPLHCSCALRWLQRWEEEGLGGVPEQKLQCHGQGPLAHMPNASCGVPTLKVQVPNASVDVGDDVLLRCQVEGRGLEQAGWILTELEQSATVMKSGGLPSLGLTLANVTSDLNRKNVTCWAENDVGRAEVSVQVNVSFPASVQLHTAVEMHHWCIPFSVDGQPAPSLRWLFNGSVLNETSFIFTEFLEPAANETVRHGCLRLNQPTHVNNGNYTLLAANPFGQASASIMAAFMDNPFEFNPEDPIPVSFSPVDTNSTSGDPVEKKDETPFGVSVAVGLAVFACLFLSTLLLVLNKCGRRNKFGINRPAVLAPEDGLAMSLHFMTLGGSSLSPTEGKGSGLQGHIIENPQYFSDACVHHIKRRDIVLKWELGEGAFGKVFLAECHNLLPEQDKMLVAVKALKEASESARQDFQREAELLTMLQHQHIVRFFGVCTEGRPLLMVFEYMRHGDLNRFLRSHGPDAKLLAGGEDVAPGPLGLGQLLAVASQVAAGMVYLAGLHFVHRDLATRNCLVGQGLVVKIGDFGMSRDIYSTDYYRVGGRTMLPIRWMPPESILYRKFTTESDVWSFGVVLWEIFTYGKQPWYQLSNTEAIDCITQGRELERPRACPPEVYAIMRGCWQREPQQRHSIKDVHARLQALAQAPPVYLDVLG
# [12] = AUC (0 to t) in mouse at 10 mg/kg, po; format: ADME, organism-based; design: dose 10 mg/kg; details: in vivo
# Method in brief: (§4)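 Intravenous and oral arms were run in parallel in each species (mice, Sprague Dawley rats, beagle dogs). Exposure is reported as AUC0-t in ng/mL·h.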
# [13] = Apparent volume of distribution in mouse at 10 mg/kg, po; format: ADME, organism-based; details: in vivo
# [14] = AUC (0 to t) in Sprague-Dawley rat at 10 mg/kg, po; format: ADME, organism-based; design: dose 10 mg/kg; details: in vivo; method in brief: as §4
# [15] = Half life in Sprague-Dawley rat at 10 mg/kg, po; format: ADME, organism-based; details: in vivo
# [16] = Apparent volume of distribution in Sprague-Dawley rat at 10 mg/kg, po; format: ADME, organism-based; details: in vivo
# [17] = Apparent clearance in Sprague-Dawley rat at 1 mg/kg, iv; format: ADME, organism-based; details: in vivo
# [18] = Apparent clearance in Sprague-Dawley rat at 10 mg/kg, po; format: ADME, organism-based; details: in vivo, read-out: CLz/F (converted)
# [19] = Apparent clearance in Beagle dog at 1 mg/kg, iv; format: ADME, organism-based, Canis lupus familiaris; details: in vivo
# [20] = Apparent clearance in Beagle dog at 5 mg/kg, po; format: ADME, organism-based, Canis lupus familiaris; details: in vivo, read-out: CLz/F (converted)
# [21] = Cmax in Beagle dog at 1 mg/kg, iv; format: ADME, organism-based, Canis lupus familiaris; design: route intravenous, dose 1 mg/kg; details: in vivo
# [22] = Oral bioavailability in Beagle dog at 5 mg/kg; format: ADME, organism-based, Canis lupus familiaris; details: in vivo
# Method in brief: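 Single-dose PK in mice, Sprague Dawley rats and beagle dogs, given i.v. (1 mg/kg) or p.o. (10 mg/kg mice and rats; 5 mg/kg dogs). AUC0-t, T1/2, Tmax and oral bioavailability (F) derived from plasma profiles.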
# BaF3 [23] = assay: Antitumor activity against mouse BAF3 cells harboring TEL fused TRKB allografted in nude mouse assessed as tumor growth inhibition at 80 mg/kg, po administered once daily for 10 days relative to control; format: functional; details: 240 h, time 10 day, read-out: TGI
# Method in brief: (§5)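 Nu/nu mice given 1 million BaF3 cells (TEL-TRKA, TEL-TRKB, TEL-TRKC, LMNA-TRKA-F589L or LMNA-TRKA-G667S) in DMEM, 1:1 with matrigel, injected subcutaneously into the right flank; oral gavage began at 200–400 mm³, 5 mice per group, compound in 0.5% methylcellulose/0.4% Tween 80 in ddH₂O, 10 days; tumor volume [(W²×L)/2] and body weight recorded daily; TGI versus vehicle.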
# BaF3 [24] = assay: Antitumor activity against mouse BAF3 cells harboring TEL fused TRKC allografted in nude mouse assessed as tumor growth inhibition at 80 mg/kg, po administered once daily for 10 days relative to control; format: functional; details: 240 h, time 10 day, read-out: TGI; method in brief: as §5
# [25] = Toxicity in mouse xenografted with mouse BAF3 cells harboring TEL fused TRKB assessed as effect on body weight at 40 to 80 mg/kg, po administered once daily for 10 days; format: organism-based; details: in vivo, 240 h, dose 40-80 mg/kg/day, time 10 day
# Method in brief: (§6)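 nu/nu mice were given subcutaneous right-flank implants in 1:1 DMEM/matrigel: 1 million BaF3 fusion cells or 5 million KM-12-LUC cells. Oral gavage started at 150–200 mm3 (xenograft) or 200–400 mm3 (allograft). Dosing used 40 or 80 mg/kg in HKI vehicle (0.5% methylcellulose/0.4% Tween 80 in ddH2O), with 5 mice per group. Body weight was recorded daily and behaviour observed.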
# [26] = biological target: T1, High affinity nerve growth factor receptor; assay: Inhibition of TRKA in human KM-12-LUC cells assessed as reduction in AKT phosphorylation at S473 residue after 2 hrs by Western blot analysis; format: cell-based, KM12-Luc; method in brief: as §3
# Target sequence in this assay (P04629 whole entry, the tested form may be a part): as above
# [27] = Toxicity in mouse xenografted with mouse BAF3 cells harboring […] TRKA-G667S mutant assessed as effect on abnormal behaviour at 40 to 80 mg/kg, po administered twice daily for 10 days; format: organism-based; details: in vivo, 240 h, dose 40-80 mg/kg, time 10 day; method in brief: as §6
# [28] = Toxicity in mouse xenografted with mouse BAF3 cells harboring […] TRKA-F589L mutant assessed as effect on abnormal behaviour at 40 to 80 mg/kg, po administered once daily for 10 days; format: organism-based; details: in vivo, 240 h, dose 40-80 mg/kg/day, time 10 day; method in brief: as §6
# T2 sequence (P10721 whole entry, the tested form may be a part): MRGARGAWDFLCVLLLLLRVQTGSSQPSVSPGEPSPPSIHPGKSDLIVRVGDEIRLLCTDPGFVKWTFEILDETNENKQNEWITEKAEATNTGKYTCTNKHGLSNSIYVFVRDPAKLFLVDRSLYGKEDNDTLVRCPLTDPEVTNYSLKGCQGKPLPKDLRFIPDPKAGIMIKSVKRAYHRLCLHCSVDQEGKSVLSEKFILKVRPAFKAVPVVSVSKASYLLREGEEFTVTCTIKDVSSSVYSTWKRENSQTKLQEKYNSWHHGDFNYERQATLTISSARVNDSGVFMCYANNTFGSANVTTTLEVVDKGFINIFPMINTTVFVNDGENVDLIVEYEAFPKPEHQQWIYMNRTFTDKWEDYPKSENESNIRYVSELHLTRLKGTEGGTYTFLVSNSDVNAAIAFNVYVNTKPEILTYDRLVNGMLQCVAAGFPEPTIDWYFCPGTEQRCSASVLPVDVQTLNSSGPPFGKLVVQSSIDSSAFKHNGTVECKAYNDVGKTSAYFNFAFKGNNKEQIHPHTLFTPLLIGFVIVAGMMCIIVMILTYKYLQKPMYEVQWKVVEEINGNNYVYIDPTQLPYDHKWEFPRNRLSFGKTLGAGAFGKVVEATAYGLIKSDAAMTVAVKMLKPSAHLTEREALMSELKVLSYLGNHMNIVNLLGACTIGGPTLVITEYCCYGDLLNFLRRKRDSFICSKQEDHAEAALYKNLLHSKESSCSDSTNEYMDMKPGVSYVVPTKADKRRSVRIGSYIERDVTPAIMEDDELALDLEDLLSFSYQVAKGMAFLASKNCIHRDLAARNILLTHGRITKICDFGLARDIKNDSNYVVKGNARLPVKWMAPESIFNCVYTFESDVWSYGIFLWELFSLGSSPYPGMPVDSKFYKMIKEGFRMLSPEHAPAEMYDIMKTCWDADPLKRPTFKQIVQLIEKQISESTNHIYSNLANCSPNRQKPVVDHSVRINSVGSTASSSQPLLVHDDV
# Chain of High affinity nerve growth factor receptor (Homo sapiens, UniProt P04629, G667C) (P04629 33-796 G667C limits assumed): as the sequence (P04629 33-796 limits assumed) above, with G635C counted along it
# Chain of Platelet-derived growth factor receptor beta (P09619 whole entry, the tested form may be a part): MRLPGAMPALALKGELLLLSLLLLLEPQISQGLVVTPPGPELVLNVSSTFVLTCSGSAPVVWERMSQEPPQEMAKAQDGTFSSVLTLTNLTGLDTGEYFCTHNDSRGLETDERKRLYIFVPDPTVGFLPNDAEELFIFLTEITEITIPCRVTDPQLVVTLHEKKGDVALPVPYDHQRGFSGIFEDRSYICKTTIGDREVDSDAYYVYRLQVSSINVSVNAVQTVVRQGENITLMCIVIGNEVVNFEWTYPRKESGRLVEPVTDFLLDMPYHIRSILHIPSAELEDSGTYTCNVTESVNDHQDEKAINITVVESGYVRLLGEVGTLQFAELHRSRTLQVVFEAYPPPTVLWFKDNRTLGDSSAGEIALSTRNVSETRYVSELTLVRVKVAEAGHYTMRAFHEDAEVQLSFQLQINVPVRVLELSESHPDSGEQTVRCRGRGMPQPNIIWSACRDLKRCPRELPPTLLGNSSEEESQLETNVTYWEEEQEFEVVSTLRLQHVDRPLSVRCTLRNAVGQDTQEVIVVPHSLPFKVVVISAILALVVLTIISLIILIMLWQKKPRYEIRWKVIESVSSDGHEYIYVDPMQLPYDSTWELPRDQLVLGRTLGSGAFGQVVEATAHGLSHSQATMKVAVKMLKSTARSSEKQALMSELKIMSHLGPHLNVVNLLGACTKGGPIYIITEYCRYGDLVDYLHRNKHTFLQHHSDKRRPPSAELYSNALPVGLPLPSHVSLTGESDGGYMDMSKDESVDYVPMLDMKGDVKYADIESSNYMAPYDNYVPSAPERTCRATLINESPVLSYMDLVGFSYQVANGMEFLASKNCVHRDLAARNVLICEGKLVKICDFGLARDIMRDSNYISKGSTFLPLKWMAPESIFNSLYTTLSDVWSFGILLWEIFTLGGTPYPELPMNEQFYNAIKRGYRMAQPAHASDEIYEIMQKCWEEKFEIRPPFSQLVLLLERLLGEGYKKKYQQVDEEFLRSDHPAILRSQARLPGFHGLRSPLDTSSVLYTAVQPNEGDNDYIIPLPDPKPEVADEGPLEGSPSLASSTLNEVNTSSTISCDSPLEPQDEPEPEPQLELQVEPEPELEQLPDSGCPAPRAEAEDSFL
smiles,measurement,setting,value
Cc1nc(NC(=O)CN2CCN(C)CC2)sc1-c1ccc2c(/C=C/c3ccccn3)n[nH]c2c1,GI50,[1],8.5 nM
same,GI50,[2],923 nM
same,GI50,[3],1.4 nM
same,GI50,[4],8.2 nM
same,GI50,BaF3 [5],3 nM
same,Activity,[6],0.05%
same,IC50,[7],2170 nM
same,IC50,[8],0.71 nM
same,EC50,[9],67 nM
same,inhibition,[10],Active
same,EC50,[11],< 30 nM
same,AUC(0-t),[12],1430 ng·h/mL
same,Vz,[13],31.567 L/kg
same,AUC(0-t),[14],952 ng·h/mL
same,t1/2,[15],2.5 h
same,Vz,[16],37.364 L/kg
same,CLz/F,[17],41.35 mL/min/kg
same,CL/F,[18],170 mL/min/kg
same,CLz/F,[19],47.68 mL/min/kg
same,CL/F,[20],140 mL/min/kg
same,Cmax,[21],284 ng/mL
same,bioavailability,[22],35%
same,inhibition in vivo at 80 mg/kg/day,BaF3 [23],92.7%
same,inhibition in vivo at 80 mg/kg/day,BaF3 [24],57.5%
same,Activity,[25],Non-Toxic
same,EC50,[26],< 30 nM
same,Activity,[27],Non-Toxic
same,Activity,[28],Non-Toxic
